The assay deals with Transient receptor potential cation channel subfamily A member 1 (Homo sapiens, UniProt O75762). In words: Antagonist activity at human TRPA1 expressed in CHO-TREX cells assessed as inhibition of cinnamaldehyde-induced calcium flux incubated 10 mins prior to cinnamaldehyde addition by FLIPR assay relative to control. The class given is cell-based. An outline of the steps:
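TRPA1-expressing CHO-TREX cells, channel expression induced with tetracycline (0.5 µg/mL human, 1 µg/mL mouse or rat). Cells loaded with Fluo4-AM for 90 min at room temperature, washed, then test agent added in HBSS/20 mM HEPES/2.5 mM probenecid/0.1% BSA. Agonist added 10 min later at EC80: human cinnamaldehyde 30 µM, AITC 2.5 µM, dibenzoxazepine-carboxamide 5 nM; rat and mouse cinnamaldehyde 40 µM. FLIPR calcium flux; mean of triplicates fitted to sigmoidal dose-response curves.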
For orientation: Calcium flux is commonly read through the fluorescence of an indicator in the cells.

Bounds are passed on as bounds.

Transient receptor potential cation channel subfamily A member 1, sequence (O75762 whole entry): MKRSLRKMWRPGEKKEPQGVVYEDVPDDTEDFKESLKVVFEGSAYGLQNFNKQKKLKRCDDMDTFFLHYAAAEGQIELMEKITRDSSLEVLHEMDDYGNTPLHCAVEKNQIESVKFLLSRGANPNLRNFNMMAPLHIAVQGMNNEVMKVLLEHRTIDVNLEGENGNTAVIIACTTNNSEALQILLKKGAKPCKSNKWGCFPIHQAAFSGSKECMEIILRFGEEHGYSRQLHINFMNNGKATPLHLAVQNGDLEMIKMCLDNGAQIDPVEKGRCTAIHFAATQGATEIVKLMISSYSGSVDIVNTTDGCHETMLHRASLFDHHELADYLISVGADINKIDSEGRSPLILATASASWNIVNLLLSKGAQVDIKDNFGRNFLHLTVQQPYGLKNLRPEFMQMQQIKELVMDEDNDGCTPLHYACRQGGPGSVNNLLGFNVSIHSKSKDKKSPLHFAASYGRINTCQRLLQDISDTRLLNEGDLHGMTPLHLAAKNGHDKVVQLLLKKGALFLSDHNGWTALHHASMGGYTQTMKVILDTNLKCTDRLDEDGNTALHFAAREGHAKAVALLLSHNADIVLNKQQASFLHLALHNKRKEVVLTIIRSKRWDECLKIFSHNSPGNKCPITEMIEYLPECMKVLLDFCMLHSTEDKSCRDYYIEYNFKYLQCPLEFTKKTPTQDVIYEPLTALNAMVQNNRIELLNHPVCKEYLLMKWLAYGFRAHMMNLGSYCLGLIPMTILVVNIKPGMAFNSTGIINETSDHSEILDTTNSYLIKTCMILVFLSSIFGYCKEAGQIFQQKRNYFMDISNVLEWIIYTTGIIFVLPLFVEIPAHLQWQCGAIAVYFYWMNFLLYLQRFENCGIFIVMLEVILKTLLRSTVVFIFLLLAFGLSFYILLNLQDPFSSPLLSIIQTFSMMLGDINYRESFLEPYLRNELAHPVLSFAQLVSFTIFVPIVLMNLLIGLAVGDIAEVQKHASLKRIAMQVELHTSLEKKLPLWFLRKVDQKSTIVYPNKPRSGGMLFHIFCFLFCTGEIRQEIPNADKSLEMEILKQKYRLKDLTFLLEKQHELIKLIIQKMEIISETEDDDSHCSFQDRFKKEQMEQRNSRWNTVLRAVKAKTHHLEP

In the case of `c1ccc(-c2ccc3[nH]ncc3c2)cc1`, the IC50 (as a rule, the concentration that inhibits the measured activity by half) is more than 30 µM.

For the compound `CCc1ccccc1-c1ccc2[nH]ncc2c1`, the IC50 was found to be 0.584 µM and the inhibition (commonly the relative decrease from the control value, in per cent) turned out to be 96%.

Consider `Clc1ccccc1-c1ccc2[nH]ncc2c1`, for which the IC50 was found to be 1.23 µM and the inhibition came out at 91%.

For `FC(F)Oc1cc2[nH]ncc2cc1-c1ccccc1C(F)(F)F`, the IC50 was found to be 0.05 µM and the inhibition was determined as 98%.

As for `Cc1n[nH]c2ccc(-c3ccccc3C(F)(F)F)cc12`, the half-inhibitory concentration (IC50) is 3.09 µM and the inhibition was 83%.

On to `FC(F)c1cc2[nH]ncc2cc1-c1ccccc1C(F)(F)F`, for which the IC50 came out at 0.103 µM and the inhibition is 100%.

As to `Cc1ccccc1-c1ccc2[nH]ncc2c1`, the IC50 was found to be 7.81 µM and the inhibition was 78%.

Consider `N#Cc1ccccc1-c1ccc2[nH]ncc2c1`, for which the IC50 amounted to 1.29 µM and the inhibition is 91%.

As to `Fc1c(-c2ccccc2C(F)(F)F)ccc2[nH]ncc12`, the IC50 amounted to 0.296 µM and the inhibition was found to be 97%.

For the compound `Fc1ccc(C(F)(F)F)c(-c2ccc3[nH]ncc3c2)c1`, the IC50 stood at 0.306 µM and the inhibition was 98%.

For `Fc1cc2[nH]ncc2cc1-c1ccccc1C(F)(F)F`, the IC50 is 0.048 µM and the inhibition turned out to be 98%.

Consider `CCOc1cc2[nH]ncc2cc1-c1ccccc1C(F)(F)F`, for which the IC50 amounted to 0.039 µM and the inhibition was 97%.

`CC(C)c1cc2[nH]ncc2cc1-c1ccccc1C(F)(F)F`: the half-maximal inhibitory concentration (IC50) is 25.4 µM and the inhibition came out at 59%.

As to `Fc1cccc(C(F)(F)F)c1-c1ccc2[nH]ncc2c1`, the IC50 turned out to be 1.23 µM and the inhibition came out at 95%.

Regarding `Fc1ccccc1-c1ccc2[nH]ncc2c1`, the IC50 was 3.95 µM and the inhibition came to 68%.

For `CC(C)c1ccccc1-c1ccc2[nH]ncc2c1`, the IC50 stood at 0.514 µM and the inhibition stood at 93%.

Regarding `CNC(=O)c1cc2[nH]ncc2cc1-c1ccccc1C(F)(F)F`, the IC50 was more than 30 µM.

Take `FC(F)c1ccccc1-c1ccc2[nH]ncc2c1`: the IC50 amounted to 2.2 µM and the inhibition came to 93%.

`Cc1cc(-c2ccccc2C(F)(F)F)cc2cn[nH]c12`: the IC50 came to 6.72 µM and the inhibition is 98%.

For the compound `Fc1cccc(-c2ccc3[nH]ncc3c2)c1C(F)(F)F`, the IC50 was determined as 8.9 µM and the inhibition came to 97%.

`N#Cc1cc2[nH]ncc2cc1-c1ccccc1C(F)(F)F`: the concentration for half-maximal inhibition (IC50) amounted to 0.129 µM and the inhibition was 100%.

For `COCc1cc2[nH]ncc2cc1-c1ccccc1C(F)(F)F`, the IC50 came out at 0.142 µM and the inhibition stood at 97%.

For the compound `CC(C)(C)c1ccccc1-c1ccc2[nH]ncc2c1`, the half-inhibitory concentration (IC50) came to 3.4 µM and the inhibition was 96%.

For the compound `FC(F)(F)Oc1ccccc1-c1ccc2[nH]ncc2c1`, the IC50 turned out to be 3.43 µM and the inhibition turned out to be 97%.

Consider `Fc1ccc(-c2ccc3[nH]ncc3c2)c(C(F)(F)F)c1`, for which the IC50 is 30 µM.

As for `CCc1cc2[nH]ncc2cc1-c1ccccc1C(F)(F)F`, the IC50 stood at 0.05 µM and the inhibition was 100%.

Turning to `CC(C)Oc1cc2[nH]ncc2cc1-c1ccccc1C(F)(F)F`, the IC50 turned out to be 0.97 µM and the inhibition is 97%.

For the compound `FC(F)(F)c1ccccc1-c1cc2cn[nH]c2cc1C1CC1`, the IC50 amounted to 0.061 µM and the inhibition stood at 99%.

For the compound `Cn1ncc2cc(-c3ccccc3C(F)(F)F)ccc21`, the IC50 was 7.41 µM and the inhibition was 98%.

The values are drawn from ChEMBL document CHEMBL3297713, “Discovery, optimization, and biological evaluation of 5-(2-(trifluoromethyl)phenyl)indazoles as a novel class of transient receptor potential A1 (TRPA1) antagonists” (J Med Chem, 2014).
